Screening results from PubChem BioAssay.
Only some compounds are listed: those with a hit (about 4.5% of all), similar ones and a draw of the others.
TAAR1 ag = human TAAR1 agonism; Q96RJ0; actives 0.99% (n = 360,000); CHO RD-HGA16 TAAR1, Fluo-8 calcium fluorescence; vehicle wells 0%, saturating PEA agonist 100%; activation, % at 3 µM;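 active = activation above the mean activation of all test compounds in the run plus 3 SD, cut at about 38% in these data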
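test system = CHO RD-HGA16 cells carrying human TAAR1 plus Gα16 | schedule = 17-24 h seeding, 75 min 37 °C dye, 30 min RT | compound dosing = 3 µM single concentration | control set = DMSO and PEA EC100 | replicates = n 1 | signal = Fluo-8 fluorescence, 5 s baseline then 140 s kinetic read | measure = percent activation vs PEA EC100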
OX1R antag-1 = antagonists of human orexin 1 receptor. O43613. CHO/OX1R cells, Fluo-8 calcium fluorescence, orexin A. inhibition, % at 5 µM. actives 0.43% (n = 330,000);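 active = inhibition above its plate's threshold, mean inhibition of all tested compounds on the plate plus 3 SD, cut at about 37% in these data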;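 note: 0% = orexin A challenge wells and 100% = SB-334867-A antagonist wells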
Target sequence (O43613 whole entry, looked up): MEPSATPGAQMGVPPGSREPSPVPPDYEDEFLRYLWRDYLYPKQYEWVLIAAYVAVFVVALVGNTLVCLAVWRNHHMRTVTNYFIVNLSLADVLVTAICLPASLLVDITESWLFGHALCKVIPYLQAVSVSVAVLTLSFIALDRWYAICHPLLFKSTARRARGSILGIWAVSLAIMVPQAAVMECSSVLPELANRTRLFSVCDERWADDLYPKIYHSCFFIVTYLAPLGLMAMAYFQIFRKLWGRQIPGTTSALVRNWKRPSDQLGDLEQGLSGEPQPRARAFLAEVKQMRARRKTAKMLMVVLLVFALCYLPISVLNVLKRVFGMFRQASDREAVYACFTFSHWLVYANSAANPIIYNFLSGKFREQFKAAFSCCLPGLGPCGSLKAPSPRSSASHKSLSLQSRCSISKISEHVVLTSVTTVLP
CHO parental Ca = counter-screen for OX1R antagonists: effect in parental CHO cells | actives 0.63% (n = 330,000) | inhibition, % at 5.6 µM | parental CHO-K1, ATP-induced calcium, Fluo-8 fluorescence;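 active = inhibition above that plate's mean sample inhibition plus 3 SD, cut at about 26% in these data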;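 note: 0% = ATP-challenged DMSO wells and 100% = DMSO wells without ATP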
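Test system: untransfected parental CHO cell line. Compound: one dose, 5.6 µM nominal. Detection: intracellular calcium via Fluo-8 no-wash fluorescent dye. Measure: % inhibition. Benchmarks: ATP-challenged DMSO wells low, unchallenged DMSO wells high.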
TAAR1 antag = human TAAR1 antagonism; inhibition, % at 3 µM; Q96RJ0; actives 1.5% (n = 360,000); CHO RD-HGA16 TAAR1, Fluo-8 calcium fluorescence, antagonist;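 active = inhibition above a per-plate cutoff, the mean inhibition of test compounds on that plate plus 3 SD, cut at about 49% in these data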;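 note: 0% = DMSO plus EC80 beta-PEA response and 100% = DMSO alone without agonist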
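System: CHO RD-HGA16 cells bearing hTAAR1. Reagent: EC80 β-phenethylamine stimulus. Schedule: seeding 17-24 h prior, 75-min 37 °C, 30-min RT dye loading. Signal: Fluo-8 intracellular calcium dye fluorescence, real-time kinetic reads. Read-out: % inhibition from peak post-agonist over basal fluorescence ratio. Benchmarks: vehicle wells and EC80 agonist wells. Replicates: n of 1.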
GPR7 antag = human neuropeptides B/W receptor 1 antagonism. P48145. GPR7-expressing cells, fluorescence antagonist assay. inhibition, % at 4.4 µM. actives 1.1% (n = 290,000). AID 1861; in the data active = inhibition above about 16%, passing the limit was not always enough;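 note: cells stimulated with the agonist NPW; 0% = agonist with vehicle and 100% = vehicle without agonist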
OX1R antag-2 = blocks the human orexin 1 receptor; O43613; OX1R-expressing cells, FRET antagonist read-out; inhibition, % at 6.6 µM; actives 1.8% (n = 330,000); AID 485270; in the data active = inhibition mostly above about 38%, no sharp cut-off; inactive = mostly below about 40%;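 note: 0% = agonist challenge alone and 100% = reference antagonist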
* marks the source's active call; other numbers are inactive results; nt = no result shown.

SMILES	TAAR1 ag	OX1R antag-1	CHO parental Ca	TAAR1 antag	GPR7 antag	OX1R antag-2
COc1cccc(C(=O)N2CCC[C@@H]2C(=O)N2CCC[C@@H]2C(=O)NCc2ccccc2Cl)c1	11.4	nt	nt	5.4	nt	nt
CCSc1nnc(-c2ccccc2N=Cc2c(C)[nH]n(-c3ccccc3)c2=O)c(=O)[nH]1	1.6	-1.8	-4.9	-22.1	-3.6	44.1
Cc1c(Br)ccc(NC(=O)Cn2nc(-c3cccs3)ccc2=O)c1C	-1.2	0.1	-22.5	-6.6	13.0	54.6*
CN(CC(=O)Nc1ccccc1Cl)CC(=O)N1CCc2ccccc21	-0.1	-23.7	-25.7	11.7	nt	8.1
O=C1C(=O)N(CCN2CCOCC2)C(c2ccccn2)/C1=C(/O)c1ccc(F)cc1 (stereo not drawn)	10.4	-5.7	-4.3	13.0	9.3	42.9*
CC(C)(C)C(=O)NC(=S)NNC(=O)c1sc2ccccc2c1Cl	nt	69.0*	40.5*	nt	-7.5	8.0
CS(=O)(=O)Nc1ccccc1C(=O)Nc1cc(Cl)cc(Cl)c1	15.4	10.8	19.5	22.5	-2.6	46.3*
COc1ccc(-c2ncncc2-c2csc(C)n2)c(O)c1	1.8	-9.8	-8.4	-23.0	17.0*	-3.6
CSc1ccc(CN2CCN(Cc3ccc([N+](=O)[O-])cc3)CC2)cc1	-1.7	-25.8	-5.1	3.0	31.0*	28.7
CC1(C)C(C=C(Cl)Cl)C1C(=O)Nc1ccc([N+](=O)[O-])cc1 (stereo not drawn)	16.2	24.7	49.6*	43.4	-5.5	28.7
Cc1ccc(-n2nc3c(=O)n(C(C)C(=O)NCCC4=CCCCC4)nc(C)c3c2C)cc1 (stereo not drawn)	37.9*	-4.4	15.7	-3.5	1.1	11.1
CCOc1ccc(CN(C)C(=O)CNC(=O)c2sc3ccccc3c2Cl)cc1	-0.9	-19.9	-18.3	-18.6	nt	-0.3
Cc1ccccc1-n1nc2c(c1NC(=O)c1cc3ccccc3oc1=O)CS(=O)C2 (stereo not drawn)	nt	-14.2	-14.0	nt	-15.7	45.7*
CCCCCCCCN1C(=O)[C@@H](CC(=O)NCCCOC)C[C@@]2(C(=O)OC)C1=C[C@H](C(C)(C)C)O[C@@H]2C	-2.7	nt	nt	-37.7	nt	nt
COc1ccc(OC)c(CCNC(=O)Cn2sc3nc(C)cc(C)c3c2=O)c1	nt	54.7*	49.1*	nt	16.3*	20.0
OCC1OC(Nc2ccccc2C=NO)C(O)C1O (stereo not drawn)	1.4	nt	nt	-2.6	nt	nt
Cc1[nH]c2ccccc2c1CC(=O)Nc1ccc(Oc2cccnc2)cc1	-0.4	nt	nt	10.3	nt	nt
COc1ccc(NS(=O)(=O)c2cc(NC(=O)c3cncc(Br)c3)ccc2OC)cc1	23.1	17.2	-19.4	50.0*	nt	4.9
CC(=O)Nc1ccc(S(=O)(=O)N[C@@H](C)C(=O)OCC(=O)c2ccc(C)cc2)cc1	5.0	-4.1	-16.4	-10.6	nt	1.5
O=C(Nc1ccc2nc3n(c(=O)c2c1)CCCCC3)c1cc([N+](=O)[O-])ccc1F	0.3	-16.0	-15.0	-5.8	7.2	39.2
CCOc1ccc(S(=O)(=O)N(C(=O)c2ccco2)c2cc3sc(=O)oc3c3ccccc23)cc1	2.9	68.7*	82.0*	-0.3	-5.0	6.3
COC(=O)[C@]12C[C@H](CC(=O)NCc3cccc4ccccc34)C(=O)N(Cc3ccccc3)C1=C[C@H](C(C)(C)C)O[C@@H]2C	1.1	nt	nt	-20.6	nt	nt
O=C(O)CCc1ccc(-c2cccs2)n1CCC(=O)O	3.0	-16.5	-4.7	-4.4	2.5	26.5
COc1ccc(/C=N/NC(=O)CSCC(=O)Nc2ccccc2)cc1	1.8	-7.9	-10.0	-4.7	-10.2	9.8
O=[N+]([O-])c1ccc(-c2cnc(SCc3ccccc3Cl)[nH]2)cc1	1.2	21.7	17.0	52.1*	9.3	55.9
SMILES	TAAR1 ag	OX1R antag-1	CHO parental Ca	TAAR1 antag	GPR7 antag	OX1R antag-2
COc1ccc(/C=N/NC(=S)NCCc2ccccc2)cc1	2.7	-37.5	-21.3	-5.8	-13.1	1.0
Clc1ccc(N=c2ssnc2Cl)cc1	45.6*	22.9	10.3	18.0	-12.8	41.1
COc1cc(/C=C2\C(=O)NN(c3ccccc3)C2=O)ccc1OCC(N)=O	5.2	-8.5	-8.7	-20.0	-10.1	2.9
CC(C)Oc1cc(F)ccc1-c1cc(C(=O)NCc2cccnc2)[nH]n1	2.4	nt	nt	1.9	nt	nt
CCCCc1c(-c2ccccc2OC)ncn1Cc1ccccc1C	4.5	nt	nt	16.1	nt	nt
O=C(c1ccc(COc2ccc(Cl)cc2)o1)N1CCN(Cc2ccc3c(c2)OCO3)CC1	6.3	19.2	9.4	52.5*	-11.8	14.8
Oc1ccccc1CNCC12CC3CC(CC(C3)C1)C2	3.2	-13.7	-11.8	-10.0	-0.3	-2.4
Cc1nn(-c2ccccc2)c2sc(C(=O)NNC(=O)COc3ccccc3)cc12	1.7	-9.2	-6.1	-5.8	-2.5	48.6*
Cc1noc(C)c1C(=O)OCC(=O)NCCc1ccc(Cl)cc1	0.5	-16.3	-11.4	4.4	19.9*	6.8
Cc1ccc(C(=O)N(CC(=O)Nc2sc(C)c(C)c2C(N)=O)C2CCCC2)cc1	10.9	-31.0	-8.3	51.2*	3.2	23.8
CCOC(=O)C1=CCN(S(=O)(=O)c2cccc(Cl)c2)C1c1ccc(Cl)cc1 (stereo not drawn)	0.6	nt	nt	20.4	nt	nt
Cc1cccn2cc(-c3cc4ccccc4oc3=O)nc12	0.1	0.9	1.4	-19.4	-6.3	9.9
COc1cc(C2C(C#N)=C(N)Oc3c2oc(CO)cc3=O)cc(OC)c1OC (stereo not drawn)	4.3	-14.4	-10.9	3.0	-8.2	19.0
CN1C(=O)CSc2ccc(NC(=O)N3CCOCC3)cc21	8.4	-18.9	-12.1	7.1	0.6	9.4
O=c1[nH]cnc2ccc([N+](=O)[O-])cc12	1.2	-0.3	5.1	13.9	3.4	52.3*
CC(C)(C)N1C(=O)c2ccc(C(=O)Nc3cc(C(=O)O)cc(C(=O)O)c3)cc2C1=O	0.3	-7.2	-4.1	-10.6	-8.7	14.6
O=[N+]([O-])c1ccc(-c2nc(Nc3cccc(O)c3)c3ccccc3n2)cc1	5.9	-3.0	-1.5	55.4*	18.1	16.0
CCn1c2ccccc2c2cc(/C=N/NC(=O)c3ccccc3)ccc21	17.1	67.4*	-22.0	9.1	-2.1	91.8*
Cc1ccc(S(=O)(=O)NCC(=O)NCC(=O)N(C)Cc2ccc3ccccc3c2)cc1C	2.6	-20.2	8.8	-11.0	-7.3	1.2
